Assay [1] is described as follows: Cytotoxicity against human Hep3B cells after 24 hrs by MTT assay. The class given is cell-based, Hep 3B2. In general terms: Tetrazolium assays rely on reduction of a dye to a coloured formazan, in cell work by metabolically active cells.
The target of assay [2] is T1, Hypoxia-inducible factor 1-alpha (Homo sapiens, UniProt Q16665). Description: Inhibition of hypoxia-induced HIF1alpha activation in human Hep3B cells after 16 hrs by HRE-luciferase reporter assay. The following applies: hep 3b2. The format is cell-based. (In general: A reporter such as luciferase makes a cellular process visible.)
Target sequence in this assay (Q16665 whole entry): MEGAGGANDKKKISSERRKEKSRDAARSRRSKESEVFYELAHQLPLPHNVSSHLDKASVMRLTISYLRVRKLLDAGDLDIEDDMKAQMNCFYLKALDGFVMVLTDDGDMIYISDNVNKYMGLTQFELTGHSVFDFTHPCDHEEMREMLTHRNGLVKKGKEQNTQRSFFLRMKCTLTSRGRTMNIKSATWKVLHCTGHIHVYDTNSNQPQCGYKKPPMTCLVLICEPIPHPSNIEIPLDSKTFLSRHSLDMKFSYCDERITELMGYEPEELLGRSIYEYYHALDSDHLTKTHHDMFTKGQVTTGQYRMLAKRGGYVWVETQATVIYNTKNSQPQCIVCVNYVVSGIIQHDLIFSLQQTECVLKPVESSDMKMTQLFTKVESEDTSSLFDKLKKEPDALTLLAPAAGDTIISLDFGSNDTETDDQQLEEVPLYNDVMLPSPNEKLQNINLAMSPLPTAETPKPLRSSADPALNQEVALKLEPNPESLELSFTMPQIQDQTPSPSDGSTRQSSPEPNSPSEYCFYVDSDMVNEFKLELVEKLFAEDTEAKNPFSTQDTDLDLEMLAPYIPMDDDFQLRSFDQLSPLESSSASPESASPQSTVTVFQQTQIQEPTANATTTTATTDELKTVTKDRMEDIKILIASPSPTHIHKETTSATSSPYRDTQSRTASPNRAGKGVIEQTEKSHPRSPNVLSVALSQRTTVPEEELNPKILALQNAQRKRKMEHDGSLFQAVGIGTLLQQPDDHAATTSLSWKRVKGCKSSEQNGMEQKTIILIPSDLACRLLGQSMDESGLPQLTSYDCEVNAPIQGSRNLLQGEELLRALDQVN
The target in assay [3] is T1, Hypoxia-inducible factor 1-alpha. Description: Inhibition of HIF1alpha-mediated VEGF production in human Hep3B cells under hypoxic condition after 17.5 hrs by ELISA. The following applies: Hep 3B2. The class given is cell-based. The method, boiled down:
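Hep3B cells were held under normoxia or hypoxia for 17.5 h with or without compound. Secreted VEGF was then measured by ELISA in the culture supernatant.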
(In general: ELISA stands for enzyme-linked immunosorbent assay.)
Target sequence in this assay (Q16665 whole entry, looked up): as the sequence (Q16665 whole entry) above

Assay [4] shares this target. The assay can be described thus: Inhibition of hypoxia-induced HIF1alpha protein accumulation in nucleus of human Hep3B cells after 12 hrs by Western blot analysis. The class given is functional, cell-based. As to conditions: Hep 3B2. The method, boiled down: (§1)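 Hep3B cells were kept under normoxia or hypoxia for 12 h with or without compound. HIF-1α in nuclear extracts was detected by western blot, with the same blot reprobed for topoisomerase-I as loading control. Bands were quantified by image scanning in arbitrary units.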
Target sequence in this assay (Q16665 whole entry, looked up): as the sequence (Q16665 whole entry) above

For assay [5] the target is unchanged. The assay can be described thus: Inhibition of hypoxia-induced HIF1alpha protein accumulation in nucleus of human Hep3B cells after 12 hrs at 10 uM by Western blot analysis. The class given is functional, cell-based. The following applies: Hep 3B2. The method, boiled down: as §1
Target sequence in this assay (Q16665 whole entry, looked up): as the sequence (Q16665 whole entry) above

Activity calls are given as the source filed them. The calls are words filed in the database; no cut-off is given here.

With `COc1cccc(-c2ccc(C(=O)Oc3ccc4c(c3)OC(C)(C)C(O)C4)cc2)c1` (stereo not drawn), the IC50 (commonly the concentration at which inhibition is half-maximal) in assay [1] was greater than 30 µM; in assay [2] it was 17.2 µM.

Consider `CC(C)(O)C1Cc2ccc(OC(=O)c3cc(O)cc(O)c3)cc2O1` (stereo not drawn), for which the IC50 in assay [1] and in assay [2] was greater than 30 µM throughout.

For the compound `COc1cccc(-c2ccc(C(=O)Oc3ccc4c(c3)OC(C(C)(C)O)C4)cc2)c1` (stereo not drawn), the IC50 in assay [1] and in assay [2] was greater than 30 µM in each case.

Take `CC1(C)Oc2cc(OC(=O)c3ccc(OCc4ccccc4)c(OCc4ccccc4)c3)ccc2CC1O` (stereo not drawn): the IC50 in assay [1] is greater than 30 µM; in assay [2], 7.3 µM.

For the compound `CC(C)(O)C1Cc2ccc(OC(=O)c3cc(OCc4ccccc4)cc(OCc4ccccc4)c3)cc2O1` (stereo not drawn), the results for the IC50 in assay [1] and in assay [2] were greater than 30 µM and 26.2 µM, respectively.

Regarding `CC1(C)Oc2cc(OC(=O)c3ccc(-c4ccc(F)cc4F)cc3)ccc2CC1O` (stereo not drawn), the IC50 in assay [1] was greater than 30 µM; in assay [2] it was 17.6 µM.

For `CC(C)(O)C1Cc2ccc(OC(=O)c3ccc(Br)cc3)cc2O1` (stereo not drawn), the IC50 in assay [1] and in assay [2] was greater than 30 µM throughout.

On to `CC(C)(O)C1Cc2cc3cc(-c4ccncc4)oc3cc2O1` (stereo not drawn), for which the IC50 is greater than 30 µM in assay [1] and 1.1 µM in assay [2].

Take `CC1(C)Oc2cc(OC(=O)c3ccc(Br)cc3)ccc2CC1O` (stereo not drawn): the IC50 in assay [1] was greater than 30 µM; in assay [2], 16.8 µM.

`Cn1cncc1-c1cc2cc3c(cc2o1)OC(C(C)(C)O)C3` (stereo not drawn): the concentration for half-maximal inhibition (IC50) is greater than 30 µM in assay [1] and greater than 0.03 µM in assay [2].

With `CC1(C)Oc2cc(OC(=O)c3cc(O)cc(O)c3)ccc2CC1O` (stereo not drawn), the IC50 in assay [1] and in assay [2] was greater than 30 µM in each case.

Turning to `CC1(C)Oc2cc3oc(-c4cc(O)cc(O)c4)cc3cc2C[C@H]1O` [MORACIN P], the IC50 in assay [2] is 0.0107 µM. That is a double-digit nanomolar value.

With `CC(C)(O)C1Cc2ccc(OC(=O)c3ccc(-c4cccc([N+](=O)[O-])c4)cc3)cc2O1` (stereo not drawn), the IC50 in assay [1] and in assay [2] was greater than 30 µM in each case.

Take `COc1ccccc1-c1cc2cc3c(cc2o1)OC(C(C)(C)O)C3` (stereo not drawn): the IC50 was greater than 30 µM in assay [1] and 0.58 µM in assay [2].

On to `CC1(C)Oc2cc3oc(-c4cc(O)cc(O)c4)cc3cc2CC1O` (racemic) [(+/-)-MORACIN P], for which the IC50 in assay [1] was greater than 30 µM; in assay [2], 10.7 µM.

`COc1cc(OC)cc(-c2cc3cc4c(cc3o2)OC(C(C)(C)O)C4)c1` (stereo not drawn): the IC50 was greater than 30 µM in assay [1] and 0.01 µM in assay [2].

Regarding `CC(C)(O)C1Cc2cc3cc(-c4cc(F)cc(F)c4)oc3cc2O1` (stereo not drawn), the half-inhibitory concentration (IC50) in assay [1] is greater than 30 µM; in assay [2] it was 0.36 µM.

For the compound `CC1(C)Oc2cc(OC(=O)c3cccc(OCc4ccccc4)c3)ccc2CC1O` (stereo not drawn), the IC50 in assay [1] was greater than 30 µM; in assay [2], 5.3 µM.

On to `CC1(C)Oc2cc(OC(=O)c3ccc(OCc4ccccc4)cc3)ccc2CC1O` (stereo not drawn), for which the IC50 in assay [1] is greater than 30 µM; in assay [2], 12.9 µM.

For `CC(C)(O)C1Cc2cc3cc(-c4ccc(OCc5ccccc5)cc4)oc3cc2O1` (stereo not drawn), the half-maximal inhibitory concentration (IC50) in assay [1] was greater than 30 µM; in assay [2], 0.49 µM.

`CC1(C)Oc2cc(OC(=O)c3ccc(-c4cccc([N+](=O)[O-])c4)cc3)ccc2CC1O` (stereo not drawn): the half-inhibitory concentration (IC50) is greater than 30 µM in assay [1] and 17.5 µM in assay [2].

Consider `Cc1ccc(-c2cc3cc4c(cc3o2)OC(C(C)(C)O)C4)cc1` (stereo not drawn), for which the IC50 in assay [1] was greater than 30 µM; in assay [2], 0.31 µM.

In the case of `CC1(C)Oc2cc(OC(=O)c3cc(OCc4ccccc4)cc(OCc4ccccc4)c3)ccc2CC1O` (stereo not drawn), the IC50 was greater than 30 µM in assay [1] and 2.6 µM in assay [2].

In the case of `CC1(C)Oc2cc(OC(=O)c3ccc(O)c(O)c3)ccc2CC1O` (stereo not drawn), the concentration for half-maximal inhibition (IC50) in assay [1] and in assay [2] was greater than 30 µM in each case.

For `CC(C)(O)C1Cc2cc3cc(-c4ccccc4)oc3cc2O1` (stereo not drawn), the figures for the IC50 in assay [1] and in assay [2] were greater than 30 µM and 0.054 µM, respectively.

For the compound `COc1cccc(-c2cc3cc4c(cc3o2)OC(C(C)(C)O)C4)c1` (stereo not drawn), the results for the IC50 in assay [1] and in assay [2] were greater than 30 µM and 0.007 µM, respectively.

For `CC(C)(O)C1Cc2cc3cc(-c4ccc(O)cc4)oc3cc2O1` (stereo not drawn), the IC50 in assay [1] is greater than 30 µM; in assay [2], 0.0042 µM. Moreover, the inhibition result in assay [3] and in assay [4] was “Dose-dependent effect” in each case.

With `CC1(C)Oc2cc(OC(=O)c3ccc(O)cc3)ccc2CC1O` (stereo not drawn), the IC50 in assay [1] and in assay [2] was greater than 30 µM each time.

On to `CCOC(=O)COc1ccc(-c2cc3cc4c(cc3o2)OC(C(C)(C)O)C4)cc1` (stereo not drawn), for which the IC50 in assay [1] was greater than 30 µM; in assay [2], 0.054 µM.

For `CC(C)(O)[C@H]1Cc2cc3cc(-c4cc(O)cc(O)c4)oc3cc2O1`, the inhibition entry in assay [4] was “Dose-dependent effect”. For the same compound, the IC50 in assay [2] came out at 0.00676 µM.

In the case of `CC(C)(O)[C@H]1Cc2cc3cc(-c4ccc(O)cc4)oc3cc2O1`, the IC50 in assay [1] is greater than 30 µM; in assay [2], 0.001 µM. For the same compound, the inhibition result in assay [4] is “Dose-dependent effect”. In addition, the inhibition result in assay [5] is “Active”.

With `CC1(C)Oc2cc(OC(=O)c3ccc(-c4cccc(C#N)c4)cc3)ccc2CC1O` (stereo not drawn), the IC50 in assay [1] and in assay [2] was greater than 30 µM in each case.

On to `COc1ccc(-c2cc3cc4c(cc3o2)OC(C(C)(C)O)C4)cc1` (stereo not drawn), for which the IC50 is greater than 30 µM in assay [1] and 0.11 µM in assay [2].

For the compound `CC(C)(O)C1Cc2cc3cc(-c4cc(O)cc(O)c4)oc3cc2O1` (racemic) [MORACIN O], the figures for the half-inhibitory concentration (IC50) in assay [1] and in assay [2] were greater than 30 µM and 0.00676 µM, respectively.

For the compound `CC(C)(O)C1Cc2cc3cc(-c4cccc(O)c4)oc3cc2O1` (stereo not drawn), the IC50 was greater than 30 µM in assay [1] and 0.046 µM in assay [2].

Values taken from ChEMBL document CHEMBL1795261, “HIF-1α inhibitors: synthesis and biological evaluation of novel moracin O and P analogues” (Eur J Med Chem, 2011).
